Reference: article PMC12966599 (Journal of Pharmaceutical Analysis, 2025)
Changes are numbered by the printed parent chain. “Also recorded” adds a separate entry of the source. Values belong to the compound of their own block, whether it stands above or below them.

Columns and labels:
SHP2-FL = target: T1, SHP2-FL (Homo sapiens, UniProt Q06124); assay: SHP2-FL inhibition assay; assay type: biochemical
T1 sequence (Q06124 1-525): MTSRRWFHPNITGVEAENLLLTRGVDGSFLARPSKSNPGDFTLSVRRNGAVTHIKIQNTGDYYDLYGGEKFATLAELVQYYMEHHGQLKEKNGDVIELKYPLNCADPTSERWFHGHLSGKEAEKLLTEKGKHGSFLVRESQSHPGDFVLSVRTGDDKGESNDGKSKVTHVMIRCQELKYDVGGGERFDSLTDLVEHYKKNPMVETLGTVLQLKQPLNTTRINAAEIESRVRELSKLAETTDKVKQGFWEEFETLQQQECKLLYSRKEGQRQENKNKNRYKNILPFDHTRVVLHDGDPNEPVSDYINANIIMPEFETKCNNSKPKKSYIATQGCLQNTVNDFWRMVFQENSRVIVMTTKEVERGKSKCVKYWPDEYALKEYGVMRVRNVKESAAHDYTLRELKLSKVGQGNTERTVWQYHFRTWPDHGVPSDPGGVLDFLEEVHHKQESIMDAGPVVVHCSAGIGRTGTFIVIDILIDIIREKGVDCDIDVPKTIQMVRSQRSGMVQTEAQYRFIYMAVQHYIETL

SHP2-PTP = target: T2, SHP2-PTP (Homo sapiens, UniProt Q06124); assay: SHP2-PTP inhibition assay; assay type: biochemical; settings: for IC50: IC50 (SHP2-PTP), DiFMUP substrate
T2 sequence (Q06124 237-529): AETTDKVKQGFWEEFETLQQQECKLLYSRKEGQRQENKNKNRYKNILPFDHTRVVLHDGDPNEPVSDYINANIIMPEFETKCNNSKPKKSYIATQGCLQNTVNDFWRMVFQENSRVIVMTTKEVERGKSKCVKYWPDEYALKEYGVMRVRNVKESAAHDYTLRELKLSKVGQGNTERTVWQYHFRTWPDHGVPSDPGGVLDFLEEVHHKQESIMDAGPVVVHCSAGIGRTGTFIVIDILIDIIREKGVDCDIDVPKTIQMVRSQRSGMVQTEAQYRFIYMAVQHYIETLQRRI

SHP2^E76K = target: T3, SHP2^E76K (Homo sapiens, UniProt Q06124, E76K); assay: Inhibition of oncogenic mutant SHP2^E76K; assay type: biochemical
T3 sequence (Q06124 1-525 E76K): T1 sequence (Q06124 1-525) with E76K

SHP2^D61V = target: T4, SHP2^D61V (Homo sapiens, UniProt Q06124, D61V); assay: Inhibition of oncogenic mutant SHP2^D61V; assay type: biochemical
T4 sequence (Q06124 1-525 D61V): T1 sequence (Q06124 1-525) with D61V

SHP2-PTP^R465A = target: T5, SHP2-PTP^R465A (Homo sapiens, UniProt Q06124, R465A); assay: BLI assay, SHP2-PTP^R465A; assay type: binding
T5 sequence (Q06124 237-529 R465A): T2 sequence (Q06124 237-529) with R229A

SHP2-PTP^Q510A = target: T6, SHP2-PTP^Q510A (Homo sapiens, UniProt Q06124, Q510A); assay: BLI assay, SHP2-PTP^Q510A; assay type: binding
T6 sequence (Q06124 237-529 Q510A): T2 sequence (Q06124 237-529) with Q274A

PTPN1 (PTP1B) = target: T7, PTPN1 (PTP1B) (Homo sapiens, UniProt P18031); assay: Phosphatase selectivity, PTPN1; assay type: biochemical
T7 sequence (P18031 1-321): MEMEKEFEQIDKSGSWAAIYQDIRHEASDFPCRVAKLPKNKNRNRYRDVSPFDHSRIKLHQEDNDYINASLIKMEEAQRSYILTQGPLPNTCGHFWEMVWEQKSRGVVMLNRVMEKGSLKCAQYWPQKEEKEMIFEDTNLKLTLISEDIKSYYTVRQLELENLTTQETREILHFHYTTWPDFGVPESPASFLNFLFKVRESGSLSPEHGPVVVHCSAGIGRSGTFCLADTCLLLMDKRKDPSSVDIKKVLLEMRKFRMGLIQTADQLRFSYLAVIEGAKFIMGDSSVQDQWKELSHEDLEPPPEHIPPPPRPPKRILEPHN

PTPN6 (SHP1) = PTPN6 (SHP1) (Homo sapiens, UniProt P29350); assay: Phosphatase selectivity, PTPN6; assay type: biochemical
Chain of PTPN6 (SHP1) (P29350 1-597 isoform P29350-3): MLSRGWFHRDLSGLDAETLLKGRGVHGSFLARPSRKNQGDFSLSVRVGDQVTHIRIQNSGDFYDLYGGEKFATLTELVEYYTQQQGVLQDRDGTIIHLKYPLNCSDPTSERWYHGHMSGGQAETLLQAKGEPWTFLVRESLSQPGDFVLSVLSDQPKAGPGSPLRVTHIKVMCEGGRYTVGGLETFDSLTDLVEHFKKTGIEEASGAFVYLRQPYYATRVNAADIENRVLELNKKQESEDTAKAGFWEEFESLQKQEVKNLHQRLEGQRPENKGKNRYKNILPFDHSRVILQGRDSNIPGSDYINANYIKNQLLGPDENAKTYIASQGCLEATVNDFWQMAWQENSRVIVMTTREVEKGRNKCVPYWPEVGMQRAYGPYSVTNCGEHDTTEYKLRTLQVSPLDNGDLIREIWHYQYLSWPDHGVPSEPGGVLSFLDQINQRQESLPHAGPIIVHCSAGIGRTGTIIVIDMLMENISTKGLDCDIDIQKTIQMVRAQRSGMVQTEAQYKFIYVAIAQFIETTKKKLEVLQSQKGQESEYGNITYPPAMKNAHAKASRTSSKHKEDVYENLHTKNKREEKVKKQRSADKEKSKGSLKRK

PTPN12 (PTP-PEST) = target: T8, PTPN12 (PTP-PEST) (Homo sapiens, UniProt Q05209); assay: Phosphatase selectivity, PTPN12; assay type: biochemical
T8 sequence (Q05209 1-305): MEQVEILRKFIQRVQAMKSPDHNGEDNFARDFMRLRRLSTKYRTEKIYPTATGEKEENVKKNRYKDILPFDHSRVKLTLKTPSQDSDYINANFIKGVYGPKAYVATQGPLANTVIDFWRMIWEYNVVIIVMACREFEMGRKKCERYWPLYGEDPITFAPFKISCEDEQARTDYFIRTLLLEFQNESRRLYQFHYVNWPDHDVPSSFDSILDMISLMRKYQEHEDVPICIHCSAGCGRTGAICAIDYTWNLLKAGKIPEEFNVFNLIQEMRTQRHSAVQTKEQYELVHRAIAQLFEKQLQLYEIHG

PTPRA (RPTPα) = PTPRA (RPTPα) (Homo sapiens, UniProt P18433); assay: Phosphatase selectivity, PTPRA; assay type: biochemical
Chain of PTPRA (RPTPα) (P18433 183-802): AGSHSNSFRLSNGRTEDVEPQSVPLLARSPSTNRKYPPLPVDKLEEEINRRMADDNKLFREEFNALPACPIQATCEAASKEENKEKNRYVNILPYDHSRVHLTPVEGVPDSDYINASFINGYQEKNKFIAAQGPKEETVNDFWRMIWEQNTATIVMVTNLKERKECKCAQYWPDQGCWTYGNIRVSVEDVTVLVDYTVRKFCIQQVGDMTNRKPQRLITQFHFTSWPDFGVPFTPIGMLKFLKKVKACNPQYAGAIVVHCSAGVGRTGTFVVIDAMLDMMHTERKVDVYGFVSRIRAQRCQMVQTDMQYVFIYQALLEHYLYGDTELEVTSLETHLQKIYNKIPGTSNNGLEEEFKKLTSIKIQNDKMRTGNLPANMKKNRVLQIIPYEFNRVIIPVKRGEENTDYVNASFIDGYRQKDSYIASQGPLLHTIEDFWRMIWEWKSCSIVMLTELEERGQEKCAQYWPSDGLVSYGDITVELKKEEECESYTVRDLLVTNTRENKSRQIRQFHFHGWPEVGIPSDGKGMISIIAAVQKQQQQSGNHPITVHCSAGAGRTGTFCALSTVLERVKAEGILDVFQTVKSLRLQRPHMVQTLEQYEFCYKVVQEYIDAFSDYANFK

LMWPTP (ACP1) = target: T9, LMWPTP (ACP1) (Homo sapiens, UniProt P24666); assay: Phosphatase selectivity, LMWPTP; assay type: biochemical
T9 sequence (P24666 1-158): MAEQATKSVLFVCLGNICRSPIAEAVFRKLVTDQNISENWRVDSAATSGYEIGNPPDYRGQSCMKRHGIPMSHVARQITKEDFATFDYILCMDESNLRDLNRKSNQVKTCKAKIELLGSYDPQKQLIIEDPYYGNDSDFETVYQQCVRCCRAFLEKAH

NCI-H1975 cells [1] = assay: Cell proliferation assay; assay type: cell-based; settings: CCK-8, day 3
Procedure, shortened: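 About 1.5 × 10^3 H1975 cells per well, in RPMI-1640 with 10% FBS, were treated with compound at 0–50 μM. On day 3 CCK-8 reagent was added and optical density read. Untreated wells served for background correction.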

[2] = system: SHP2 knockdown H1975 cells; assay: Cell proliferation in SHP2 knockdown cells; assay type: cell-based; settings: SHP2 siRNA treated H1975 cells versus H1975
NCI-H1975 cells [3] = assay: Colony formation assay; assay type: cell-based; settings: measured 10 days after compound treatment
Procedure, shortened: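 About 10^3 H1975 cells per well in RPMI-1640 with 10% FBS were allowed to adhere overnight and treated the next day. Medium and compound were renewed every 3–4 days. When untreated wells reached confluence, colonies were fixed with formaldehyde, stained with 0.2% crystal violet and scanned.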

p-ERK in H1975 cells = assay: ERK phosphorylation in cells; assay type: cell-based; settings: 10 μM
Procedure, shortened: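 H1975 cells, grown in RPMI-1640 with 10% FBS, were exposed to 10 μM compound and lysed in RIPA buffer with phosphatase and protease inhibitors. Proteins were separated and transferred. Blots were probed overnight at 4 °C with antibodies to p-ERK1/2, total ERK and β-actin diluted in 5% BSA, then developed by enhanced chemiluminescence.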

H1975 xenograft = assay: NCI-H1975 xenograft model; assay type: in vivo, BALB/c nude mice
Procedure, shortened: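 Female BALB/c nude mice, five weeks old, received a subcutaneous H1975 suspension (5 × 10^6/mL) in the right flank. At a mean tumor volume of 50–100 mm3 they were randomised into three groups. Compound in 0.5% CMC-Na was given intragastrically at 20 mg/kg/day; controls received vehicle. Body weight and tumor volume were recorded every two days. Tumor sections were stained for Ki-67, and tumor lysates were immunoblotted for p-ERK. Data are mean ± SD with two-sided t-test.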

SHP2 = settings: read-out: IC50 against SHP2; previous study; ref 22 (Liu et al.); cited from earlier work
SHP2^T253M = target: T10, SHP2^T253M (Homo sapiens, UniProt Q06124, T253M); assay: Inhibition of tunnel-site mutant SHP2^T253M; assay type: biochemical
T10 sequence (Q06124 1-525 T253M): T1 sequence (Q06124 1-525) with T253M

[4] = 20 mg/kg/day oral, versus vehicle

SHP2-FL inhibitory activity (in words) (SHP2-FL): comparable inhibitory activity
fold higher inhibitory potency against SHP2 than cryptotanshinone (SHP2-PTP; DiFMUP screening, versus cryptotanshinone): 4.7 fold
IC50 (SHP2-PTP): 1.06 ± 0.21 µM
fold lower SHP2-PTP IC50 than tanshinone IIA (SHP2-PTP; versus tanshinone IIA): 13 fold
IC50 (SHP2^E76K): 1.61 ± 0.26 µM
IC50 (SHP2^D61V): 1.34 ± 0.36 µM
IC50 (PTPN1 (PTP1B)): 9.3 ± 0.94 µM
IC50 (PTPN6 (SHP1)): 2.5 ± 0.3 µM
IC50 (PTPN12 (PTP-PEST)): 32.1 ± 3.8 µM
IC50 (PTPRA (RPTPα)): 50.4 ± 5.3 µM
IC50 (LMWPTP (ACP1)): > 100 µM
Compound: Cc1cccc2c3c(ccc12)C1=C(C(=O)C3=O)[C@@H](C)CO1 [DHT, dihydrotanshinone I]
direct interaction with SHP2-PTP^R465A (BLI) (SHP2-PTP^R465A): significantly abolished the direct interaction
direct interaction with SHP2-PTP^Q510A (BLI) (SHP2-PTP^Q510A): significantly abolished the direct interaction
proliferation of NCI-H1975 cells (NCI-H1975 cells [1]): significant suppression
sensitivity of SHP2-depleted H1975 cells (anti-proliferation) [2]: significantly lower sensitivity
colony formation of NCI-H1975 cells (NCI-H1975 cells [3]): significant suppression
ERK phosphorylation (Western blot) (p-ERK in H1975 cells): significant decrease
body weight change (H1975 xenograft; 20 mg/kg/day oral, full treatment course): No body weight loss
Ki-67 staining in tumor tissue (H1975 xenograft; [4]): reduced Ki-67 staining positive areas
MAPK phosphorylation in tumor tissue (H1975 xenograft; [4]): marked decrease
tumor growth in NCI-H1975 xenograft (H1975 xenograft; oral gavage 20 mg/kg daily, 20-day treatment, versus vehicle, 20 mg/kg): significant tumor growth suppression; also recorded: modest anti-tumor effect

Compound: C[C@H]1COC2=C1C(=O)C(=O)c1c2ccc2c1CCCC2(C)C [Cryptotanshinone]
IC50 (SHP2): 22.5 µM

effect of SHP2^T253M mutation on efficacy (in words) (SHP2^T253M): eliminated the efficacy
Compound: C[C@@H]1OCC2(CCN(c3cnc(Sc4ccnc(N)c4Cl)c(N)n3)CC2)[C@@H]1N [TNO155]

IC50 (SHP2-PTP): 3.3 ± 1.2 µM
Compound: Cc1coc2c1C(=O)C(=O)c1c-2ccc2c(C)cccc12 [Tanshinone I]
